Reference: ChEMBL document CHEMBL1158358, “Synthesis, antimicrobial and cytotoxic activities of some 5-arylidene-4-thioxo-thiazolidine-2-ones” (Eur J Med Chem, 2009)
Converted amounts (≈) assume the structure as drawn.

Experiments:
Assay type in all cases: functional
Enterococcus faecalis [1] = assay: Antimicrobial activity against Enterococcus faecalis UFPEDA 138 at 300 ug/disk after 24 hrs by disk diffusion method; conditions: UFPEDA 138, 24 h, read-out: IZ
Summary of the method: (§1)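 Preliminary screen by disk diffusion. Paper disks (6 mm) holding 300 µg of compound were placed on agar plates inoculated with a standardized microbial suspension. DMSO-only disks served as negative controls. A mean inhibition zone below 7 mm was scored as no sensitivity. Values are means, n = 3.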

Staphylococcus aureus [2] = assay: Antimicrobial activity against multidrug-resistant Staphylococcus aureus H.C. 21141 isolate after 20 hrs by twofold serial dilution technique; conditions: H.C. 21141, 20 h
Summary of the method: (§2)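 Twofold serial dilution MIC in agar plates against Gram-positive strains and multidrug-resistant clinical isolates. Inoculum applied was 10⁵ CFU/plate. Plates with culture medium plus DMSO served as negative control. MIC was read after incubation at 35 °C for 20 h.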

Staphylococcus aureus [3] = assay: Antimicrobial activity against multidrug-resistant Staphylococcus aureus H.C. 20794 isolate after 20 hrs by twofold serial dilution technique; conditions: H.C. 20794, 20 h; summary of the method: as §2
Micrococcus luteus [4] = assay: Antimicrobial activity against Micrococcus luteus UFPEDA 06 after 20 hrs by twofold serial dilution technique; conditions: UFPEDA 06, 20 h
Summary of the method: (§3)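 MIC was determined by twofold serial dilution. Bacteria were tested in plates at 10⁵ CFU/plate and read after 20 h. C. albicans was tested in tubes at 10³ CFU/tube and read after 48 h. All incubations were at 35 °C. Medium plus DMSO served as the negative control.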

Staphylococcus [5] = assay: Antimicrobial activity against coagulase-negative Staphylococcus H.A.M. 278 isolate after 20 hrs by twofold serial dilution technique; conditions: H.A.M. 278, 20 h; summary of the method: as §3
HEp-2 [6] = assay: Cytotoxicity against human Hep2 cells at 1.25 ug/mL after 72 hrs by MTT assay; conditions: HEp-2, 72 h, read-out: GI
Summary of the method: (§4)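 MTT antiproliferative assay. Cells were diluted to 10⁵ cells/mL in 96-well plates and preincubated for 24 h at 37 °C in humid 5% CO₂. Compounds or vincristine (reference) were then added. Formazan was dissolved and OD read at 540 nm, compared with medium-only control cells. Run in triplicate.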

Pseudomonas aeruginosa = assay: Antimicrobial activity against Pseudomonas aeruginosa UFPEDA 39 at 300 ug/disk after 24 hrs by disk diffusion method; conditions: UFPEDA 39, 24 h, read-out: IZ; summary of the method: as §1
Candida albicans [7] = assay: Antimicrobial activity against Candida albicans UFPEDA 1007 after 48 hrs by twofold serial dilution technique; conditions: UFPEDA 1007, 48 h; summary of the method: as §3
Staphylococcus [8] = assay: Antimicrobial activity against coagulase-negative Staphylococcus H.A.M. 338 isolate after 20 hrs by twofold serial dilution technique; conditions: H.A.M. 338, 20 h; summary of the method: as §3
NCI-H292 [9] = assay: Cytotoxicity against human NCI-H292 cells at 2.5 ug/mL after 72 hrs by MTT assay; conditions: NCI-H292, 72 h, read-out: GI; summary of the method: as §4
Bacillus subtilis [10] = assay: Antimicrobial activity against Bacillus subtilis UFPEDA 16 after 20 hrs by twofold serial dilution technique; conditions: UFPEDA 16, 20 h; summary of the method: as §3
Staphylococcus aureus [11] = assay: Antimicrobial activity against Staphylococcus aureus UFPEDA 01 at 300 ug/disk after 24 hrs by disk diffusion method; conditions: UFPEDA 01, 24 h, read-out: IZ; summary of the method: as §1
Enterococcus faecalis [12] = assay: Antimicrobial activity against multidrug-resistant Enterococcus faecalis H.C. 24708 isolate after 20 hrs by twofold serial dilution technique; conditions: H.C. 24708, 20 h; summary of the method: as §2
Staphylococcus aureus [13] = assay: Antimicrobial activity against multidrug-resistant Staphylococcus aureus H.C. 20905 isolate after 20 hrs by twofold serial dilution technique; conditions: H.C. 20905, 20 h; summary of the method: as §2
Enterococcus faecalis [14] = assay: Antimicrobial activity against multidrug-resistant Enterococcus faecalis H.C. 24962 isolate after 20 hrs by twofold serial dilution technique; conditions: H.C. 24962, 20 h; summary of the method: as §2
Escherichia coli = assay: Antimicrobial activity against Escherichia coli UFPEDA 224 at 300 ug/disk after 24 hrs by disk diffusion method; conditions: UFPEDA 224, 24 h, read-out: IZ; summary of the method: as §1
NCI-H292 [15] = assay: Cytotoxicity against human NCI-H292 cells at 1.25 ug/mL after 72 hrs by MTT assay; conditions: NCI-H292, 72 h, read-out: GI; summary of the method: as §4
Staphylococcus aureus [16] = assay: Antimicrobial activity against Staphylococcus aureus UFPEDA 01 after 20 hrs by twofold serial dilution technique; conditions: UFPEDA 01, 20 h; summary of the method: as §2
Micrococcus luteus [17] = assay: Antimicrobial activity against Micrococcus luteus UFPEDA 06 at 300 ug/disk after 24 hrs by disk diffusion method; conditions: UFPEDA 06, 24 h, read-out: IZ; summary of the method: as §1
Enterococcus faecalis [18] = assay: Antimicrobial activity against multidrug-resistant Enterococcus faecalis H.C. 21752 isolate after 20 hrs by twofold serial dilution technique; conditions: H.C. 21752, 20 h; summary of the method: as §2
Candida albicans [19] = assay: Antimicrobial activity against Candida albicans UFPEDA 1007 at 300 ug/disk after 48 hrs by disk diffusion method; conditions: UFPEDA 1007, 48 h, read-out: IZ; summary of the method: as §1
Enterococcus faecalis [20] = assay: Antimicrobial activity against multidrug-resistant Enterococcus faecalis H.C. 21944 isolate after 20 hrs by twofold serial dilution technique; conditions: H.C. 21944, 20 h; summary of the method: as §2
HEp-2 [21] = assay: Cytotoxicity against human Hep2 cells at 2.5 ug/mL after 72 hrs by MTT assay; conditions: HEp-2, 72 h, read-out: GI; summary of the method: as §4
[22] = tested on: Mycolicibacterium smegmatis; assay: Antimicrobial activity against Mycobacterium smegmatis UFPEDA 71 after 20 hrs by twofold serial dilution technique; conditions: UFPEDA 71, 20 h; summary of the method: as §3
NCI-H292 [23] = assay: Cytotoxicity against human NCI-H292 cells at 10 ug/mL after 72 hrs by MTT assay; conditions: NCI-H292, 72 h, read-out: GI; summary of the method: as §4
Staphylococcus aureus [24] = assay: Antimicrobial activity against multidrug-resistant Staphylococcus aureus H.C. 20489 isolate after 20 hrs by twofold serial dilution technique; conditions: H.C. 20489, 20 h; summary of the method: as §2
NCI-H292 [25] = assay: Cytotoxicity against human NCI-H292 cells at 5 ug/mL after 72 hrs by MTT assay; conditions: NCI-H292, 72 h, read-out: GI; summary of the method: as §4
HEp-2 [26] = assay: Cytotoxicity against human Hep2 cells at 10 ug/mL after 72 hrs by MTT assay; conditions: HEp-2, 72 h, read-out: GI; summary of the method: as §4
[27] = tested on: Mycolicibacterium smegmatis; assay: Antimicrobial activity against Mycobacterium smegmatis UFPEDA 71 at 300 ug/disk after 24 hrs by disk diffusion method; conditions: UFPEDA 71, 24 h, read-out: IZ; summary of the method: as §1
Enterococcus faecalis [28] = assay: Antimicrobial activity against Enterococcus faecalis UFPEDA 138 after 20 hrs by twofold serial dilution technique; conditions: UFPEDA 138, 20 h; summary of the method: as §3
Bacillus subtilis [29] = assay: Antimicrobial activity against Bacillus subtilis UFPEDA 16 at 300 ug/disk after 24 hrs by disk diffusion method; conditions: UFPEDA 16, 24 h, read-out: IZ; summary of the method: as §1
Serratia marcescens = assay: Antimicrobial activity against Serratia marcescens UFPEDA 398 at 300 ug/disk after 24 hrs by disk diffusion method; conditions: UFPEDA 398, 24 h, read-out: IZ; summary of the method: as §1
Staphylococcus aureus [30] = assay: Antimicrobial activity against multidrug-resistant Staphylococcus aureus H.C. 20981 isolate after 20 hrs by twofold serial dilution technique; conditions: H.C. 20981, 20 h; summary of the method: as §2
Staphylococcus aureus [31] = assay: Antimicrobial activity against multidrug-resistant Staphylococcus aureus H.C. 21036 isolate after 20 hrs by twofold serial dilution technique; conditions: H.C. 21036, 20 h; summary of the method: as §2
HEp-2 [32] = assay: Cytotoxicity against human Hep2 cells at 5 ug/mL after 72 hrs by MTT assay; conditions: HEp-2, 72 h, read-out: GI; summary of the method: as §4

SMILES: O=C1NC(=S)/C(=C/c2cccc(Cl)c2)S1
- zone of inhibition at 300 µg/disc (Enterococcus faecalis [1]): 22 mm
- MIC (Staphylococcus aureus [2]): 8 µg/mL (≈ 31.3 µM)
- MIC (Staphylococcus aureus [3]): 2 µg/mL (≈ 7.82 µM)
- MIC (Micrococcus luteus [4]): 8 µg/mL (≈ 31.3 µM)
- MIC (Staphylococcus [5]): 16 µg/mL (≈ 62.6 µM)
- inhibition of growth at 1.25 µg/mL (HEp-2 [6]): -0.36%
- zone of inhibition at 300 µg/disc (Pseudomonas aeruginosa): < 7 mm
- MIC (Candida albicans [7]): 32 µg/mL (≈ 125 µM)
- MIC (Staphylococcus [8]): 2 µg/mL (≈ 7.82 µM)
- inhibition of growth at 2.5 µg/mL (NCI-H292 [9]): 11.2%
- MIC (Bacillus subtilis [10]): 8 µg/mL (≈ 31.3 µM)
- zone of inhibition at 300 µg/disc (Staphylococcus aureus [11]): 31 mm
- MIC (Enterococcus faecalis [12]): 4 µg/mL (≈ 15.6 µM)
- MIC (Staphylococcus aureus [13]): 2 µg/mL (≈ 7.82 µM)
- MIC (Enterococcus faecalis [14]): 4 µg/mL (≈ 15.6 µM)
- zone of inhibition at 300 µg/disc (Escherichia coli): < 7 mm
- inhibition of growth at 1.25 µg/mL (NCI-H292 [15]): 3.35%
- MIC (Staphylococcus aureus [16]): 2 µg/mL (≈ 7.82 µM)
- zone of inhibition at 300 µg/disc (Micrococcus luteus [17]): 29 mm
- MIC (Enterococcus faecalis [18]): 4 µg/mL (≈ 15.6 µM)
- zone of inhibition at 300 µg/disc (Candida albicans [19]): 13 mm
- MIC (Enterococcus faecalis [20]): 4 µg/mL (≈ 15.6 µM)
- inhibition of growth at 2.5 µg/mL (HEp-2 [21]): 5.44%
- MIC [22]: 16 µg/mL (≈ 62.6 µM)
- inhibition of growth at 10 µg/mL (NCI-H292 [23]): 30.9%
- MIC (Staphylococcus aureus [24]): 2 µg/mL (≈ 7.82 µM)
- inhibition of growth at 5 µg/mL (NCI-H292 [25]): 21.6%
- inhibition of growth at 10 µg/mL (HEp-2 [26]): 18.8%
- zone of inhibition at 300 µg/disc [27]: 24 mm
- MIC (Enterococcus faecalis [28]): 8 µg/mL (≈ 31.3 µM)
- zone of inhibition at 300 µg/disc (Bacillus subtilis [29]): 25 mm
- zone of inhibition at 300 µg/disc (Serratia marcescens): < 7 mm
- MIC (Staphylococcus aureus [30]): 2 µg/mL (≈ 7.82 µM)
- MIC (Staphylococcus aureus [31]): 2 µg/mL (≈ 7.82 µM)
- inhibition of growth at 5 µg/mL (HEp-2 [32]): 17.6%

SMILES: O=C1NC(=S)/C(=C/c2ccc(Br)cc2)S1
- zone of inhibition at 300 µg/disc (Enterococcus faecalis [1]): 17 mm
- MIC (Staphylococcus aureus [2]): 4 µg/mL (≈ 13.3 µM)
- MIC (Staphylococcus aureus [3]): 2 µg/mL (≈ 6.66 µM)
- MIC (Micrococcus luteus [4]): 8 µg/mL (≈ 26.6 µM)
- MIC (Staphylococcus [5]): 4 µg/mL (≈ 13.3 µM)
- inhibition of growth at 1.25 µg/mL (HEp-2 [6]): -3.16%
- zone of inhibition at 300 µg/disc (Pseudomonas aeruginosa): < 7 mm
- MIC (Candida albicans [7]): 32 µg/mL (≈ 107 µM)
- MIC (Staphylococcus [8]): 4 µg/mL (≈ 13.3 µM)
- inhibition of growth at 2.5 µg/mL (NCI-H292 [9]): 1.19%
- MIC (Bacillus subtilis [10]): 2 µg/mL (≈ 6.66 µM)
- zone of inhibition at 300 µg/disc (Staphylococcus aureus [11]): 23 mm
- MIC (Enterococcus faecalis [12]): 8 µg/mL (≈ 26.6 µM)
- MIC (Staphylococcus aureus [13]): 4 µg/mL (≈ 13.3 µM)
- MIC (Enterococcus faecalis [14]): 8 µg/mL (≈ 26.6 µM)
- zone of inhibition at 300 µg/disc (Escherichia coli): < 7 mm
- inhibition of growth at 1.25 µg/mL (NCI-H292 [15]): 1.1%
- MIC (Staphylococcus aureus [16]): 4 µg/mL (≈ 13.3 µM)
- zone of inhibition at 300 µg/disc (Micrococcus luteus [17]): 21 mm
- MIC (Enterococcus faecalis [18]): 8 µg/mL (≈ 26.6 µM)
- zone of inhibition at 300 µg/disc (Candida albicans [19]): 15 mm
- MIC (Enterococcus faecalis [20]): 8 µg/mL (≈ 26.6 µM)
- inhibition of growth at 2.5 µg/mL (HEp-2 [21]): -0.36%
- MIC [22]: 4 µg/mL (≈ 13.3 µM)
- inhibition of growth at 10 µg/mL (NCI-H292 [23]): 36.5%
- MIC (Staphylococcus aureus [24]): 4 µg/mL (≈ 13.3 µM)
- inhibition of growth at 5 µg/mL (NCI-H292 [25]): 16.6%
- inhibition of growth at 10 µg/mL (HEp-2 [26]): 18.2%
- zone of inhibition at 300 µg/disc [27]: 17 mm
- MIC (Enterococcus faecalis [28]): 16 µg/mL (≈ 53.3 µM)
- zone of inhibition at 300 µg/disc (Bacillus subtilis [29]): 18 mm
- zone of inhibition at 300 µg/disc (Serratia marcescens): < 7 mm
- MIC (Staphylococcus aureus [30]): 4 µg/mL (≈ 13.3 µM)
- MIC (Staphylococcus aureus [31]): 4 µg/mL (≈ 13.3 µM)
- inhibition of growth at 5 µg/mL (HEp-2 [32]): 15.4%
